According to ChEMBL document CHEMBL4513216, “Probing the Open Global Health Chemical Diversity Library for Multistage-Active Starting Points for Next-Generation Antimalarials” (ACS Infect Dis, 2020):

Experiment: Toxicity liver stage against HepG2, at 10uM
Type: cell-based
Parameters: test concentration 10 uM, cell line HepG2-A16-CD81EGFP
Details: human, HepG2-A16-CD81EGFP cells; read-out: INHIBITION
Outline: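 Uninfected HepG2-A16-CD81EGFP cells, 3 × 10^3 per well, 1536-well, plated on prespotted compound at 10 μM final, parasite-free screening media added to match infected plates; puromycin 10 μM positive, DMSO 0.5% negative; run in parallel with 48 h PbLuc assay at 37 °C, 5% CO2; viability by CellTiter-Glo luminescence, normalized to controls.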

SMILES	cytotoxicity at 10 µM [%]
COCC1c2c(cnn2CC2CC2)CCN1Cc1cc(C)on1 (stereo not given)	5.5
NC1(CN2CCCCC2)CCCCC1	1.46
Cc1ccc(-c2nc(CSCCC(=O)NC(N)=O)co2)c(C)c1	-6.4
Oc1cc(C2CCCN(Cc3cccs3)C2)nc(-c2ccccn2)n1 (stereo not given)	29.5
CN(Cc1cc2cc(F)ccc2[nH]1)C(=O)C1CC(=O)N(C2CCCC2)C1 (stereo not given)	-3.26
Cc1cc(N2CCC(n3cc(CN4CCNCC4)nn3)CC2)ccn1	-1.83
CNC(=O)N1C[C@H]2N(c3ncccn3)CCC[C@@]2(C(=O)NCC2CC2)C1	-101
CCOCCn1nc(C)cc1C(=O)N1CC[C@](C)(O)C(C)(C)C1	0.429
CS(=O)(=O)N1C[C@@H]2OCC(=O)N(CC3CCC3)[C@@H]2C1	8.94
CS(=O)(=O)NCC1CCCCN1C(=O)c1ccc(Br)s1 (stereo not given)	1.58
Cc1ccc(C#N)c(N2CC(C)(C)[C@@](C)(O)C2)n1	1.39
CC(C)C(NC(N)=O)C(=O)N1CCN(c2ccccc2Cl)C(=O)C1 (stereo not given)	-1.56
Cn1ccnc1-c1nccn1-c1cccc(CN2CCCC2)c1	-2.36
CCC(CC)C(O)CNC(=O)Nc1cc(C)nn1C (stereo not given)	-11
Cc1cccc(-c2noc(CN3CCC(c4ccn[nH]4)CC3)n2)c1	4.13
O=C(NC[C@@H]1CCCO1)c1cc(Br)cnc1N1CCCCC1	-1.69
Cc1cccc(CN2CC[C@@H]3[C@@H](CO[C@H]3CNc3ncccn3)C2)n1	-5.55
Cc1noc(C)c1S(=O)(=O)NC(=O)COc1ccc(C(C)C)cc1	2.1
COc1ccc(C)cc1C(=O)N1CCCC(n2nc(C)nc2C)C1 (stereo not given)	-5.68
CN(C(=O)c1ccncc1Cl)c1ccccc1S(C)(=O)=O	17.6
Cc1cccc(C(=O)N2CC(C(=O)NCC3CC3)C3(CCOCC3)C2)n1 (stereo not given)	2.11
COc1ccc(CNC(=O)Nc2cccnc2N2CCCC2)cc1	-21.5
O=C(c1ccnnc1)N1C[C@H](OCC2CC2)[C@H]2COC[C@H]21	0.0658
Cc1ncnc(N2CCCN(c3nc4ccccc4s3)CC2)c1C	55.5
COCCOc1ccc(NC(=O)N2CCCC2c2cc(C)no2)cn1 (stereo not given)	5.32
O=C1N(c2cccnc2)CCC12CCCN(Cc1ccco1)C2 (stereo not given)	-5.79
Cc1cc(C2CCCN2Cc2cccc(C(=O)Nc3nccs3)c2)no1 (stereo not given)	-4.12
CCc1ccc(-c2c(C)c(-c3cnn(C)c3)nc(N)c2C#N)o1	-133

SMILES	cytotoxicity at 10 µM [%]
CN1CCN(C(=O)c2[nH]nnc2Nc2ccccc2F)CC1	1.36
Cn1cc(C(=O)N2CCCC2c2[nH]ncc2C(N)=O)cn1 (stereo not given)	-7.05
Cn1cc(N2C[C@@H]3CN(Cc4ccccn4)C[C@@H]3C2=O)cn1	-95.6
Cc1c(-c2nc3cc(S(=O)(=O)N4CCCC4)ccc3n2C)cnn1C	2.2
COc1ccc(C)cc1S(=O)(=O)NCCC(O)c1ccccc1 (stereo not given)	0.197
O=C(c1cc(Br)ccc1Cl)N1CCN(Cc2ccco2)CC1	-49.4
CC(=O)Nc1nc(C)c(S(=O)(=O)NCCc2cccnc2)s1	-10.5
CCn1ncc2c1CCCC2NCC1=Cc2ccccc2OC1 (stereo not given)	-4.31
CCc1cc(NCCCOC2CCCC2)ncn1	-1.41
COc1cc(NCCNC(=O)c2cscc2C)cc(OC)c1	1.6
COc1cccc(CCC(=O)N2CCCC(n3cc(C)cn3)C2)c1 (stereo not given)	4.28
O=C(C1CNCCN1C(=O)CCc1cccnc1)N1CCOCC1 (stereo not given)	4.82
Cn1cc(CCC(=O)N2C[C@@H]3CC[C@H]2CN(Cc2ccccc2)C3)cn1	-1.97
Cn1nnc2c1CCN(Cc1ccncc1)C2COCC1CC1 (stereo not given)	5.29
CN1CCCN(c2nccc(-c3c[nH]nc3C3CCCCC3)n2)CC1	0.746
Cn1cnc2c1CCN(C(C(=O)N1CCCCC1)c1ccccc1)C2 (stereo not given)	-5.34
CC(C)(C)CCN1CCN(Cn2nccc2-c2cccnc2)CC1	23.2
CCN1CCCC12CCN(C(=O)c1ccsc1)CC2	-152
CCN(Cc1noc(C)n1)C(=O)C(c1ccc(C)cc1)N(C)C (stereo not given)	-5.21
CNCC(=O)N1CCCC(c2nccnc2Oc2cccc(F)c2)C1 (stereo not given)	6.87
CN(C)c1cc(C(=O)NCC2(c3cccc(F)c3)CCOCC2)ccn1	8.8
COCCC(=O)NCCn1nc(C2CCNC2)c2cccnc21 (stereo not given)	-16.5
COCCC1(C(=O)O)CCCN(C(=O)c2cc(Cl)ccc2F)C1 (stereo not given)	-2.79
Cn1nc(C(=O)N2CCOCC2)c2c1CN(CC1CC1)C2	-90.1
NC(=O)N1C[C@H]2CN(Cc3nccs3)C[C@H]2C1	2.6
CN(Cc1nc(Cc2cccc(C(F)(F)F)c2)no1)CC1CCCCO1 (stereo not given)	3.64
Cn1cc(S(=O)(=O)N(Cc2ccc(F)cc2F)C2CC2)cc1C(N)=O	5.68
